Data: ChEMBL document CHEMBL1255440, “An antimicrobial peptide that targets DNA repair intermediates in vitro inhibits Salmonella growth within murine macrophages” (Antimicrob Agents Chemother, 2010)

How the values were obtained:
[1] = test system: Salmonella typhimurium; assay: Antibacterial activity against 1 MOI Salmonella enterica subsp. enterica serovar Typhimurium infected in mouse J774A1 cells assessed as fold reduction in bacterial growth at 100 uM after 12 hrs; type: functional, J774.A1
[2] = test system: J774.A1; assay: Drug uptake in mouse J774A1 cells assessed as total peptide concentration at 50 uM after 5 hrs at 4 degC by HPLC analysis; type: ADME, cell-based; settings: j774.a1, 5 h
In short: (§1)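 J774A.1 cells were seeded at 300,000 per well and allowed to adhere for 24 h at 37°C in 5% CO2. Medium was replaced with DMEM containing unlabeled peptide, and cells were held at 37°C or 4°C. After three washes in ice-cold PBS, cells were lysed in NP-40 buffer and debris spun out. Reverse-phase HPLC was read at 280 nm. Peaks at 17.5 and 17.75 min were integrated against a standard curve. Intracellular mM was calculated from 300,000 cells at 1 pl each, using monomer mass.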

[3] = test system: J774.A1; assay: Drug uptake in mouse J774A1 cells assessed as total peptide concentration at 50 uM after 24 hrs at 37 degC by HPLC analysis; type: ADME, cell-based; settings: j774.a1, 24 h; in short: as §1
[4] = test system: Salmonella typhimurium; assay: Antibacterial activity against 10 MOI Salmonella enterica subsp. enterica serovar Typhimurium G785 transfected with SOS-inducible beta-galactosidase reporter infected in mouse J774A1 cells assessed as bacterial number at 150 uM after 4 hrs postinfection; type: functional, J774.A1
In short: (§2)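 J774A.1 cells infected at MOI 10 with sulA promoter-lacZ reporter strain G785 using the gentamicin-protection protocol, treated with peptide (DMSO vehicle controls) plus 15 μg/ml gentamicin for 4 or 24 h. Released bacteria were plated for colony counts in parallel, and were incubated with 33 μM C12FDG (with 0.2 mM EDTA) in LB for 2 h at 37°C. Flow cytometry gave % fluorescein-positive among LPS-antibody-positive particles; Wilcoxon exact test.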

[5] = Drug uptake in mouse peritoneal macrophages assessed as total peptide concentration at 150 uM after 24 hrs at 37 degC by HPLC analysis; type: ADME, cell-based; settings: peritoneal macrophage cell
In short: (§3)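 Macrophages were elicited in 8–12-week-old female BALB/c mice with 4% thioglycolate i.p. and harvested by lavage 4 days later. Cells were seeded at 300,000 per well for 24 h, then given unlabeled peptide in DMEM for 24 h at 37°C. Lysates were run on reverse-phase HPLC at A280. Monomer (17.5 min) and dimer (17.75 min) peak areas were compared with a standard curve. Concentration assumed 1 pl per cell; values are means of three determinations.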

[6] = test system: J774.A1; assay: Drug uptake in mouse J774A1 cells assessed as dimer to monomer peptide ratio at 50 uM after 24 hrs at 37 degC by HPLC analysis; type: ADME, cell-based; settings: j774.a1, 24 h
In short: (§4)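 J774A.1 cells were incubated with unlabeled peptide for 5 or 24 h at 37°C or 4°C, washed in ice-cold PBS and lysed with NP-40 buffer. Lysates were run on reverse-phase HPLC with an acetonitrile/0.1% TFA gradient and A280 fractions. Monomer (~17.5 min) and dimer (~17.75 min) peak areas were compared against a standard curve. Intracellular mM was calculated using 300,000 cells and 1 pl/cell, with concentration expressed as monomer mass.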

[7] = test system: J774.A1; assay: Drug uptake in mouse J774A1 cells assessed as dimer to monomer peptide ratio at 100 uM after 24 hrs at 37 degC by HPLC analysis; type: ADME, cell-based; settings: j774.a1, 24 h; in short: as §4
[8] = test system: Salmonella typhimurium; assay: Antibacterial activity against 10 MOI Salmonella enterica subsp. enterica serovar Typhimurium G785 transfected with SOS-inducible beta-galactosidase reporter infected in mouse J774A1 cells assessed as SOS induction at 150 uM after 24 hrs postinfection; type: functional, J774.A1; in short: as §2
[9] = test system: J774.A1; assay: Drug uptake in mouse J774A.1 cells assessed as total peptide concentration at 100 uM after 24 hrs at 4 degC by HPLC analysis; settings: J774A.1, 24 h
[10] = test system: J774.A1; assay: Drug uptake in mouse J774A1 cells assessed as total peptide concentration at 100 uM after 5 hrs at 37 degC by HPLC analysis; type: ADME, cell-based; settings: j774.a1, 5 h; in short: as §4
[11] = test system: Salmonella typhimurium; assay: Antibacterial activity against 1 MOI Salmonella enterica subsp. enterica serovar Typhimurium infected in mouse J774A1 cells assessed as reduction in bacterial growth at 100 uM after 24 hrs; type: functional, J774.A1; design: scale not given: the % may be the effect or the level left
In short: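 J774A.1 cells or thioglycolate-elicited BALB/c peritoneal macrophages seeded at 200,000/well, overnight 37°C 5% CO2; infected with GFP strain SDT1416, 1 h invasion, washed, 1 h in DMEM with 15 μg/ml gentamicin. Then fresh DMEM plus 15 μg/ml gentamicin with or without peptide (DMSO vehicle) for 24 h at 37°C; macrophages lysed with 1% Triton X-100, plated on LB agar for CFU.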

[12] = test system: J774.A1; assay: Drug uptake in mouse J774A1 cells assessed as dimer to monomer peptide ratio at 50 uM after 5 hrs at 4 degC by HPLC analysis; type: ADME, cell-based; settings: j774.a1, 5 h; in short: as §4
[13] = Drug uptake in mouse peritoneal macrophages assessed as dimer to monomer peptide ratio at 100 uM after 24 hrs at 37 degC by HPLC analysis; type: ADME, cell-based; settings: peritoneal macrophage cell; in short: as §3
[14] = test system: Salmonella typhimurium; assay: Antibacterial activity against 10 MOI Salmonella enterica subsp. enterica serovar Typhimurium G785 transfected with SOS-inducible beta-galactosidase reporter infected in mouse J774A1 cells assessed as SOS induction at 50 uM after 24 hrs postinfection; type: functional, J774.A1; in short: as §2
[15] = test system: J774.A1; assay: Drug uptake in mouse J774A.1 cells assessed as total peptide concentration at 50 uM after 24 hrs at 4 degC by HPLC analysis; settings: J774A.1, 24 h
[16] = test system: J774.A1; assay: Cytotoxicity against mouse J774A1 cells assessed as dead cells at 50 uM by propidium iodide assay; type: cell-based; settings: j774.a1, 50 µM
In short: (§5)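 Cells seeded at 300,000/well and allowed to adhere, then given fresh DMEM with or without peptide for 24 h. Cells trypsinized, stained with a mammalian Live/Dead viability/cytotoxicity kit and analyzed by flow cytometry. Wilcoxon exact test.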

[17] = Drug uptake in mouse peritoneal macrophages assessed as total peptide concentration at 50 uM after 24 hrs at 37 degC by HPLC analysis; type: ADME, cell-based; settings: peritoneal macrophage cell; in short: as §3
[18] = test system: J774.A1; assay: Drug uptake in mouse J774A1 cells assessed as total peptide concentration at 50 uM after 5 hrs at 37 degC by HPLC analysis; type: ADME, cell-based; settings: j774.a1, 5 h; in short: as §1
[19] = Cytotoxicity against mouse peritoneal macrophages assessed as live cells at 100 uM by calcein AM assay; type: cell-based, Peritoneal macrophage cell; settings: read-out: Activity; in short: as §5
[20] = Cytotoxicity against mouse peritoneal macrophages assessed as dead cells at 50 uM by propidium iodide assay; type: cell-based; settings: peritoneal macrophage cell; in short: as §5
[21] = Cytotoxicity against mouse peritoneal macrophages assessed as increase in metabolic activity at 150 uM after 24 hrs by MTT assay; type: ADME, cell-based; settings: peritoneal macrophage cell
In short: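 Cells seeded at 40,000/well in 96-well plates, overnight 37°C 5% CO2, then treated 24 h in fresh DMEM. MTT (4 mg/ml stock in PBS) added for up to 3 h. Formazan solubilized overnight at 37°C in SDS/dimethylformamide/acid lysis buffer, OD read at 575 nm. Paired t tests.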

[22] = Cytotoxicity against mouse J774A1 cells assessed as live cells at 50 uM by calcein AM assay; type: cell-based, J774.A1; settings: read-out: Activity; in short: as §5
[23] = test system: J774.A1; assay: Drug uptake in mouse J774A1 cells assessed as total peptide concentration at 150 uM after 5 hrs at 4 degC by HPLC analysis; type: ADME, cell-based; settings: j774.a1, 5 h; in short: as §1
[24] = test system: J774.A1; assay: Drug uptake in mouse J774A.1 cells assessed as total peptide concentration at 150 uM after 24 hrs at 4 degC by HPLC analysis; settings: J774A.1, 24 h

- Drug uptake [2]: 1.2 mM
- Drug uptake [3]: 1.4 mM
- Drug uptake [5]: 24.8 mM
- Ratio [6]: 1.7
- Ratio [7]: 2.9
- Drug uptake [9]: 32.9 mM
- Drug uptake [10]: 8 mM
- Ratio [12]: 2.3
- Ratio [13]: 0.7
- Drug uptake [15]: 10.1 mM
- Drug uptake [17]: 2.5 mM
- Drug uptake [18]: 0.9 mM
- Drug uptake [23]: 15.8 mM
- Drug uptake [24]: 47.7 mM
SMILES: N=C(N)NCCC[C@@H](NC(=O)[C@@H](CS)NC(=O)[C@@H](Cc1ccc(O)cc1)NC(=O)[C@@H](Cc1c[nH]c2ccccc12)NC(=O)[C@@H](CCCNC(=N)N)NC(=O)[C@H](N)Cc1c[nH]c2ccccc12)C(=O)O
- fold change (FC) [1]: < 50
- Activity [4]: 3%
- Activity [8]: 28.4%
- Activity [11]: 85.1%
- Activity [14]: 0.4%
- Activity [16]: 4.3%
- viability at 100 µM [19]: 94.4%
- Activity [20]: 3.2%
- Activity [21]: 18%
- viability at 50 µM [22]: 93%
